pIC50: −log10 of the molar value. Active and inactive are the calls of the source. No cut-off for these calls is given here.
How the values were obtained:
[1] = target: T1, Tyrosine-protein kinase BTK (Homo sapiens, UniProt Q06187); test: Inhibition of recombinant human BTK using KVEKIGEGTYGVVYK as substrate incubated for 40 mins in presence of [gamma33P]ATP by scintillation counting method
[2] = Oral bioavailability in Beagle dog at 2.5 mg/kg measured upto 24 hrs by LC-MS/MS analysis; format: ADME, organism-based, Canis lupus familiaris; settings: in vivo
Summary of the method: (§1)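 Rats (nonfasted; IV 1 mg/kg, PO 5 mg/kg) and dogs (fasted; IV 0.5 mg/kg, PO 2.5 mg/kg) dosed from 20% hydroxypropyl-β-cyclodextrin solution.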

[3] = target: Serine/threonine-protein kinase B-raf (Homo sapiens, UniProt P15056); test: Inhibition of recombinant human B-RAF (416 to end residues) using myelin basic protein as substrate incubated for 40 mins in presence of [gamma33P]ATP by scintillation counting method
[4] = Oral bioavailability in Sprague-Dawley rat at 5 mg/kg measured upto 24 hrs by LC-MS/MS analysis; format: ADME, organism-based; settings: in vivo
[5] = target: T2, Cytoplasmic tyrosine-protein kinase BMX (Homo sapiens, UniProt P51813); test: Inhibition of recombinant human full length BMX using poly(Glu, Tyr) 4:1 as substrate incubated for 40 mins in presence of [gamma33P]ATP by scintillation counting method
T2 sequence (P51813 whole entry): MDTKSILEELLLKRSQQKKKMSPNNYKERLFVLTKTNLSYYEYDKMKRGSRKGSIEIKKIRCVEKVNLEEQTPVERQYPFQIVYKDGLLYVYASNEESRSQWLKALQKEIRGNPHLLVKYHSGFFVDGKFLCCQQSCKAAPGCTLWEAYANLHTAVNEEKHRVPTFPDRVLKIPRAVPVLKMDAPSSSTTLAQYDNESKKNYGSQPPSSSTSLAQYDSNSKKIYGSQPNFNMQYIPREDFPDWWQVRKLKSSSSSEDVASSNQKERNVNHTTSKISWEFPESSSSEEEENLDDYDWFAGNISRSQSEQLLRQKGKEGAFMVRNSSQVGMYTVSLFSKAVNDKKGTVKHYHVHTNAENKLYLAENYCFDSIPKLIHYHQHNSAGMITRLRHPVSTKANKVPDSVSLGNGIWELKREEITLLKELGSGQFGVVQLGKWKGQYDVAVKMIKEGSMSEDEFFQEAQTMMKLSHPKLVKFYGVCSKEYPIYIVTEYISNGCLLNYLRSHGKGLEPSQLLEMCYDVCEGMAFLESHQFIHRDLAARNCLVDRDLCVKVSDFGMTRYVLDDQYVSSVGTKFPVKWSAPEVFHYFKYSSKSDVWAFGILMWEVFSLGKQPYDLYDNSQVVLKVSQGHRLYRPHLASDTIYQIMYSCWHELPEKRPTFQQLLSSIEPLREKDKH

[6] = target: T1, Tyrosine-protein kinase BTK; test: Irreversible covalent inhibition of recombinant unphosphorylated human GST-tagged BTK kinase domain (389 to 659 residues) expressed in insect cells assessed as protein-compound adduct formation under denaturing conditions by HPLC analysis
Summary of the method: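 BTK protein incubated with compound. Adduct mass measured under denaturing and nondenaturing conditions.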

[7] = target: T3, Tyrosine-protein kinase Tec (Homo sapiens, UniProt P42680); test: Inhibition of recombinant human TEC (174 to end residues) using EFPIYDFLPAKKK as substrate incubated for 40 mins in presence of [gamma33P]ATP by scintillation counting method
T3 sequence (P42680 whole entry): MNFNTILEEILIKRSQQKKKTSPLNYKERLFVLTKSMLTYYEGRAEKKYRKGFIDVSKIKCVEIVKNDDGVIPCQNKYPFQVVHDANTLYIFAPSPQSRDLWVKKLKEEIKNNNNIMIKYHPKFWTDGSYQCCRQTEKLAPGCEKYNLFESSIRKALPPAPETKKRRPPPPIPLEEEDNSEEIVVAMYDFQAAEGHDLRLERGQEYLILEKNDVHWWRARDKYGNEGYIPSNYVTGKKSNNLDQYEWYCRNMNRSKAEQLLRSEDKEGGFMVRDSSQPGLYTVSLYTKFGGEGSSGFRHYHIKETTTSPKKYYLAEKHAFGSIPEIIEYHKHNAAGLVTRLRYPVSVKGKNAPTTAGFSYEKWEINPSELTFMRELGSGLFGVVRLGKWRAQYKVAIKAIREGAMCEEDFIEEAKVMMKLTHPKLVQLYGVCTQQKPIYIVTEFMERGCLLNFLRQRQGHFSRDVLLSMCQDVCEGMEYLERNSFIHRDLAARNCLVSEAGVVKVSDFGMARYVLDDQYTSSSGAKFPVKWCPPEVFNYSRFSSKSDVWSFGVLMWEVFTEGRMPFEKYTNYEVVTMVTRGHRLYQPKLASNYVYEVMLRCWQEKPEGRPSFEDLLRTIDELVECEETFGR

[8] = Cmax in Sprague-Dawley rat at 5 mg/kg, po measured upto 24 hrs by LC-MS/MS analysis; format: ADME, organism-based; parameters: route oral, dose 5 mg/kg, time <=24; settings: in vivo; summary of the method: as §1
[9] = Volume of distribution at steady state in Sprague-Dawley rat at 5 mg/kg, po or 1 mg/kg, iv measured upto 24 hrs by LC-MS/MS analysis; format: ADME, organism-based; settings: in vivo, read-out: Vdss; summary of the method: as §1
[10] = In vivo protein occupancy at BTK in Wistar rat at 3 mg/kg, po measured after 48 hrs by ELISA relative to control; format: functional
Summary of the method: (§2)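 Single oral dose of 3 mg/kg in rats. BTK occupancy compared with plasma concentration over time out to 48 h.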

[11] = In vivo protein occupancy at BTK in Wistar rat at 3 mg/kg, po measured after 24 hrs by ELISA relative to control; format: functional; summary of the method: as §2
[12] = target: Tyrosine-protein kinase BTK (Mus musculus, UniProt P35991); test: Inhibition of BTK in C57Bl/6 mouse splenocyte assessed as reduction in anti-IgM-induced CD69 expression incubated for 1 hr followed anti-IgM stimulation and measured after overnight by flow cytometry analysis; format: tissue-based
Summary of the method: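 Mouse splenocytes stimulated with anti-IgM. CD69 expression measured as the read-out.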

Rattus norvegicus = test: Antiinflammatory activity in po dosed Wistar rat model of type-2 collagen/incomplete freund's adjuvant-induced arthritis assessed as reduction in paw inflammation administered once daily on day 9 post type-2 collagen/incomplete freund's adjuvant stimulation and treated until day 16; format: functional, organism-based; settings: dose 1-30 mg/kg, time 8.0 day
Summary of the method: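 Arthritis induced in female Wistar rats by collagen injection on day 0 and day 7. Compound given orally once daily from day 9 through day 16. Hind paw inflammation scored. Anti-TNFα comparator dosed at 10 mg/kg every other day.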

[13] = Inhibition of BTK in Wistar rat whole blood assessed as reduction in anti-IgD-induced B220/CD86+ expression incubated for 1 hr followed anti-IgD stimulation and measured after overnight by flow cytometry analysis; format: tissue-based; settings: Rattus norvegicus, Blood, 1 h
Summary of the method: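 B-cell activation induced by anti-IgD in rat whole blood, read as B220+CD86+ cells.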

[14] = Cmax in Beagle dog at 2.5 mg/kg, po measured upto 24 hrs by LC-MS/MS analysis; format: ADME, organism-based, Canis lupus familiaris; parameters: route oral, dose 2.5 mg/kg, time <=24; settings: in vivo; summary of the method: as §1
[15] = Half life in Beagle dog at 0.5 mg/kg, iv measured upto 24 hrs by LC-MS/MS analysis; format: ADME, organism-based, Canis lupus familiaris; settings: in vivo; summary of the method: as §1
[16] = target: Tyrosine-protein kinase Lck (Homo sapiens, UniProt P06239); test: Inhibition of recombinant human full length LCK using KVEKIGEGTYGVVYK as substrate incubated for 40 mins in presence of [gamma33P]ATP by scintillation counting method
Sequence of Tyrosine-protein kinase Lck (P06239 whole entry): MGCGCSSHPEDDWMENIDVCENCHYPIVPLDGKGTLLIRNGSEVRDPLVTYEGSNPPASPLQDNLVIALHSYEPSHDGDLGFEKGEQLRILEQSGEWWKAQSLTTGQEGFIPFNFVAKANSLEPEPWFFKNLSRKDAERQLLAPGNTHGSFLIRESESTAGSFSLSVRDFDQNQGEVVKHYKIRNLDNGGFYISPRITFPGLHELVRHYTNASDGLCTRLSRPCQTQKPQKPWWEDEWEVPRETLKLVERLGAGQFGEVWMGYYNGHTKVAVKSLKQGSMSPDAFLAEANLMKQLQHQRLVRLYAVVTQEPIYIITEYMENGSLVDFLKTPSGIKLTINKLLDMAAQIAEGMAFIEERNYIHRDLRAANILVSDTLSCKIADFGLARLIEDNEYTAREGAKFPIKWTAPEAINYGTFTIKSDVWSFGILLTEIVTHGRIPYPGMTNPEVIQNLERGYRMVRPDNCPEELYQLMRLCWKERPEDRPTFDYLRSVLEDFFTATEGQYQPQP

T1 sequence (Q06187 whole entry): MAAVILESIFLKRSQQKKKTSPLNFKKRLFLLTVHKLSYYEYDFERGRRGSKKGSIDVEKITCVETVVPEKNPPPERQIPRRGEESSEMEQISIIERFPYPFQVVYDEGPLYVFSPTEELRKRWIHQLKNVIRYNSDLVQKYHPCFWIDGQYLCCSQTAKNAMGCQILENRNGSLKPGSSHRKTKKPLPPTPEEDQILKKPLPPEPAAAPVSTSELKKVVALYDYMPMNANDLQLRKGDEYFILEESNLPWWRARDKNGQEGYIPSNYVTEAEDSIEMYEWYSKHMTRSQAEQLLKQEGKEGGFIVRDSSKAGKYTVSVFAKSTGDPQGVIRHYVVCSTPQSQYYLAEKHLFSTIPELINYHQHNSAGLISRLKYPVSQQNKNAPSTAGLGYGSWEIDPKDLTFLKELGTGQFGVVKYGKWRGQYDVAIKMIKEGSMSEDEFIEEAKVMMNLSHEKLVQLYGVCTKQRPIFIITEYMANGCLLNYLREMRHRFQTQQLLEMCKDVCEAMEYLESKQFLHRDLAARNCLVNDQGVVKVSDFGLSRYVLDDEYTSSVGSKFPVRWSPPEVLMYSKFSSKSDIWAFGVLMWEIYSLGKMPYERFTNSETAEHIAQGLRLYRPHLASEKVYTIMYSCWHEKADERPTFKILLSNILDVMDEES
Sequence of Tyrosine-protein kinase BTK (Mus musculus, UniProt P35991) (P35991 whole entry): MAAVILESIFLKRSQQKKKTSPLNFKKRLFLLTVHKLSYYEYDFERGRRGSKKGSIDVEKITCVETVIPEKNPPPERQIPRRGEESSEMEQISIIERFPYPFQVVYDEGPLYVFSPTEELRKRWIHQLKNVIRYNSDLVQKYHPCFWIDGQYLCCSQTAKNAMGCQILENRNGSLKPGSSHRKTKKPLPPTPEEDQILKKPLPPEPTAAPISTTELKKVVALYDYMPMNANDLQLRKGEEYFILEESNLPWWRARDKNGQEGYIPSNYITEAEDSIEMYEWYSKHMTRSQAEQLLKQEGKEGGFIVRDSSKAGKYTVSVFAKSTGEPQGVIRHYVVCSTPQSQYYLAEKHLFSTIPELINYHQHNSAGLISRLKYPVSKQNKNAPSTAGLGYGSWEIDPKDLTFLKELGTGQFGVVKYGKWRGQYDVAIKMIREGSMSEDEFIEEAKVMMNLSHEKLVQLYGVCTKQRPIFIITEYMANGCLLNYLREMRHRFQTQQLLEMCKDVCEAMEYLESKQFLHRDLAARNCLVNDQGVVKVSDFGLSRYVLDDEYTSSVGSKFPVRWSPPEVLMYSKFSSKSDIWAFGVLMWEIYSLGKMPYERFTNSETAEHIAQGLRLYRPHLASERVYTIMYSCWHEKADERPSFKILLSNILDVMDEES
Sequence of Serine/threonine-protein kinase B-raf (P15056 whole entry): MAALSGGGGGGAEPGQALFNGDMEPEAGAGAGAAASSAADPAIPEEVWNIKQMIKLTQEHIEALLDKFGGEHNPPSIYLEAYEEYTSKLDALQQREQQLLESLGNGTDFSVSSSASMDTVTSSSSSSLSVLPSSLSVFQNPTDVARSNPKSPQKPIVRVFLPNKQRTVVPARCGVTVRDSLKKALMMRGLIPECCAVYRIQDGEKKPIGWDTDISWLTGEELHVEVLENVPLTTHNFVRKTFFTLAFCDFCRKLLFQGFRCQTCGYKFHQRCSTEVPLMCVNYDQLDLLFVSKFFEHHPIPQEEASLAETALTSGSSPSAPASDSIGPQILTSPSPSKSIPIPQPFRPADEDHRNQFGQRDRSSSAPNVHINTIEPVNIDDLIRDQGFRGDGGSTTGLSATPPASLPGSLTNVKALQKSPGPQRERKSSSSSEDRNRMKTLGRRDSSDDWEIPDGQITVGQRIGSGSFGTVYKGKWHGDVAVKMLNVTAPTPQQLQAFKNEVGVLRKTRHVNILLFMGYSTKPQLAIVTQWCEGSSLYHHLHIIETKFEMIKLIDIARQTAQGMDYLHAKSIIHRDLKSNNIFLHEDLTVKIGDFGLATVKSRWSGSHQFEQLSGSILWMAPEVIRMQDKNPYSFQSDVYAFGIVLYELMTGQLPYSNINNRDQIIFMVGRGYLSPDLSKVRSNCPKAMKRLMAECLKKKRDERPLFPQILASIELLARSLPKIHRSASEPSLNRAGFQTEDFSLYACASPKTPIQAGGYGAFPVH

- pIC50 [1]: 6.85
- bioavailability [2]: 68%
- pIC50 [3]: 5.11
- bioavailability [4]: 29.7%
- pIC50 [5]: 6.89
- inhibition [6]: Active
- pIC50 [7]: 6.39
- Cmax [8]: 600 nM
- Vd [9]: 1 L/kg
- pIC50 [12]: 7.96
- pIC50 [13]: 6.89
- Cmax [14]: 1500 nM
- half-life [15]: 1.9 h
- pIC50 [16]: 6.89
SMILES: C=CC(=O)N1CC[C@@H](NC(=O)c2sc3nccc4c3c2NC(=O)N4c2ccc(Oc3ccccc3)cc2C)C1
- Activity [10]: 50%
- Activity [11]: 70%
- Activity (Rattus norvegicus): Dose-Dependent Effect

Source: ChEMBL document CHEMBL4814076, “Discovery of a Potent and Selective Covalent Inhibitor of Bruton's Tyrosine Kinase with Oral Anti-Inflammatory Activity” (ACS Med Chem Lett, 2021)
